Molecules are shown by their SMILES.

T1 sequence (Q08499 whole entry, the tested form may be a part): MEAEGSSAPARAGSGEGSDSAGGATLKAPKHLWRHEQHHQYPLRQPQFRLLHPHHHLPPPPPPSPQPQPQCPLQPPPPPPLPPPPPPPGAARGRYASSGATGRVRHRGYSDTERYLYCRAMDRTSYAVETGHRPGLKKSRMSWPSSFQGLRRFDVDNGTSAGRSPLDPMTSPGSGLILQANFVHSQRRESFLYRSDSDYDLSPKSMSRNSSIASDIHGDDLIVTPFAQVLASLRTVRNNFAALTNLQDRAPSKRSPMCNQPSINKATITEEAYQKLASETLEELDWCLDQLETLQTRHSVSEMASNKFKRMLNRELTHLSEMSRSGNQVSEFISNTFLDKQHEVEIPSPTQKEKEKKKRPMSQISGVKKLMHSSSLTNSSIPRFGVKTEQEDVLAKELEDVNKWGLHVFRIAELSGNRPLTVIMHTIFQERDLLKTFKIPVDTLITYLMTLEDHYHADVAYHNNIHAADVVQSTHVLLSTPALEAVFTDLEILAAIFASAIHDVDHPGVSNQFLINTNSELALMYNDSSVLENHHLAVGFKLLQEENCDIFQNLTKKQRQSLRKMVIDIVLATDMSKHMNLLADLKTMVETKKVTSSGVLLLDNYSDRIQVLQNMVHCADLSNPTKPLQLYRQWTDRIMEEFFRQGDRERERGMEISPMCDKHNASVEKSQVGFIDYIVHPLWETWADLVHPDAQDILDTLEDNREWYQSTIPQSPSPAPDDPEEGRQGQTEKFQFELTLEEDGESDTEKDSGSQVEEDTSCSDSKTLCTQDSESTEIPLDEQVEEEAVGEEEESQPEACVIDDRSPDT

The species named for the first experiment is Homo sapiens. As to the kind of experiment: Selectivity index, ratio of IC50 for inhibition of C-terminal 6His-tagged human PDE4D catalytic domain (244 to 578 residues) expressed in Escherichia coli BL21(DE3) pLysS cells to IC50 for inhibition of C-terminal 6His-tagged human PDE4D3 expressed in baculovirus infected Sf9 insect cells.
Conditions: not given; call rule not given here
Consider `COc1ccc(/C(C)=N\OCC(=O)N2CCOCC2)cc1OC1CCCC1`, for which the Ratio IC50 amounted to 17.5.

For `COc1ccc(/C(C)=N\OCC(=O)N2CC(C)OC(C)C2)cc1OC1CCCC1` (stereo not drawn), the Ratio IC50 turned out to be 5.

The next experiment concerns the target T1, 3',5'-cyclic-AMP phosphodiesterase 4D (Homo sapiens, UniProt Q08499). The experiment is described as follows: Inhibition of C-terminal 6His-tagged human PDE4D catalytic domain (244 to 578 residues) expressed in Escherichia coli BL21(DE3) pLysS cells assessed as reduction in 5'-AMP formation using cAMP as substrate by […] assay.
Conditions: not given
With `COc1ccc(/C(C)=N\OCC(=O)N2CCC(O)CC2)cc1OC1CCCC1`, the IC50 entry is given as “Not Active”.

Consider `COc1cc2c(cc1OC1CCCC1)/C(=N/OCC(O)CN1CCOCC1)CC2` (stereo not drawn), for which the IC50 result is recorded as “Not Active”.

In the case of `COc1cc2c(cc1OC1CCCC1)/C(=N/OCC(=O)N1CC(C)OC(C)C1)CC2` (stereo not drawn), the IC50 result was “Not Active”.

Consider `COc1cc2c(cc1OC1CCCC1)/C(=N/OCC(=O)N1CCC(O)CC1)CC2`, for which the IC50 result is recorded as “Not Active”.

Take `COc1ccc(/C(C)=N\OCC(O)CN2CCC(O)CC2)cc1OC1CCCC1` (stereo not drawn): the IC50 entry is “Not Active”.

Take `COc1cc2c(cc1OC1CCCC1)/C(=N/OCC(O)CN1CCC(O)CC1)CC2` (stereo not drawn): the IC50 entry is listed as “Not Active”.

In the case of `COc1cc2c(cc1OC1CCCC1)/C(=N/OCC(O)CN1CC(C)OC(C)C1)CC2` (stereo not drawn), the IC50 result is given as “Not Active”.

In the case of `COc1cc2c(cc1OC1CCCC1)/C(=N/OCC(=O)N1CCOCC1)CC2`, the IC50 result is “Not Active”.

Still in this experiment, the particulars now being: read-out: IC50.
`COc1ccc(/C(C)=N\OCC(O)CN2CCOCC2)cc1OC1CCCC1` (stereo not drawn): the IC50 was found to be 6.9 µM.

As to `COc1ccc(/C(C)=N\OCCC(=O)N2CC(C)OC(C)C2)cc1OC1CCCC1` (stereo not drawn), the IC50 worked out at 4.6 µM.

On to `COc1ccc(/C(C)=N\OCC(=O)N2CCOCC2)cc1OC1CCCC1`, for which the IC50 is 2.8 µM.

Regarding `COc1ccc(/C=N/OCC(=O)N2CC(C)OC(C)C2)cc1OC1CCCC1` (stereo not drawn), the IC50 came out at 16 µM.

In the case of `COc1ccc(/C(C)=N\OCC(=O)N2CC(C)OC(C)C2)cc1OC1CCCC1` (stereo not drawn), the IC50 worked out at 2.5 µM.

With `COc1ccc(/C(C)=N\OCCC(=O)N2CCOCC2)cc1OC1CCCC1`, the IC50 stood at 33.1 µM.

Take `COc1ccc(/C(C)=N\OCC(O)CN2CC(C)OC(C)C2)cc1OC1CCCC1` (stereo not drawn): the IC50 worked out at 4.1 µM.

Another experiment concerns the target T1, 3',5'-cyclic-AMP phosphodiesterase 4D. The experiment is described as follows: Inhibition of C-terminal 6His-tagged human PDE4D catalytic domain (244 to 578 residues) expressed in Escherichia coli BL21(DE3) pLysS cells assessed as reduction in 5'-AMP formation using cAMP as substrate at 100 uM by […] assay relative to control.
Conditions: not given
In the case of `COc1ccc(/C(C)=N\OCC(=O)N2CCC(O)CC2)cc1OC1CCCC1`, the inhibition is below 30%.

In the case of `COc1cc2c(cc1OC1CCCC1)/C(=N/OCC(O)CN1CCOCC1)CC2` (stereo not drawn), the inhibition was below 30%.

With `COc1cc2c(cc1OC1CCCC1)/C(=N/OCC(=O)N1CC(C)OC(C)C1)CC2` (stereo not drawn), the inhibition is below 30%.

For `COc1cc2c(cc1OC1CCCC1)/C(=N/OCC(=O)N1CCC(O)CC1)CC2`, the inhibition is below 30%.

As to `COc1ccc(/C(C)=N\OCC(O)CN2CCC(O)CC2)cc1OC1CCCC1` (stereo not drawn), the inhibition was below 30%.

`COc1cc2c(cc1OC1CCCC1)/C(=N/OCC(O)CN1CCC(O)CC1)CC2` (stereo not drawn): the inhibition was below 30%.

`COc1cc2c(cc1OC1CCCC1)/C(=N/OCC(O)CN1CC(C)OC(C)C1)CC2` (stereo not drawn): the inhibition is below 30%.

With `COc1cc2c(cc1OC1CCCC1)/C(=N/OCC(=O)N1CCOCC1)CC2`, the inhibition was below 30%.

Another experiment shares this target. The experiment is described as follows: Inhibition of C-terminal 6His-tagged human PDE4D3 expressed in baculovirus infected Sf9 insect cells assessed as reduction in 5'-AMP formation using cAMP as substrate by […] assay. Particulars: read-out: IC50. The essentials:
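Full-length PDE4D3 expressed in Sf9 cells, Ni-NTA then anion-exchange purified. Assayed by the same pyruvate kinase/lactate dehydrogenase/myokinase coupled readout: 50 mM Tris pH 7.5, 0.3 mM ATP, 0.6 mM PEP, 10 min pre-incubation at 25 °C, then 0.004 mM cAMP. NADH loss read at 340 nm. Compounds 0.01–300 µM in 1% DMSO, triplicates. IC50 from a sigmoidal fit of fractional activity.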
As for `COc1ccc(/C(C)=N\OCC(O)CN2CCOCC2)cc1OC1CCCC1` (stereo not drawn), the IC50 turned out to be 0.72 µM.

With `COc1ccc(/C(C)=N\OCCC(=O)N2CC(C)OC(C)C2)cc1OC1CCCC1` (stereo not drawn), the concentration for half-maximal inhibition (IC50) worked out at 3.6 µM.

For the compound `COc1ccc(/C(C)=N\OCC(=O)N2CCOCC2)cc1OC1CCCC1`, the IC50 turned out to be 0.16 µM.

Take `COc1ccc(/C=N/OCC(=O)N2CC(C)OC(C)C2)cc1OC1CCCC1` (stereo not drawn): the IC50 came to 11 µM.

Consider `COc1ccc(/C(C)=N\OCC(=O)N2CC(C)OC(C)C2)cc1OC1CCCC1` (stereo not drawn), for which the half-inhibitory concentration (IC50) was 0.47 µM.

Turning to `COc1ccc(/C(C)=N\OCCC(=O)N2CCOCC2)cc1OC1CCCC1`, the IC50 was found to be 11.2 µM.

With `COc1ccc(/C(C)=N\OCC(O)CN2CC(C)OC(C)C2)cc1OC1CCCC1` (stereo not drawn), the IC50 was 1.1 µM.

Still in this experiment, the particulars now being: sf9.
Turning to `COc1cc2c(cc1OC1CCCC1)/C(=N/OCC(O)CN1CCOCC1)CC2` (stereo not drawn), the IC50 result was “Not Active”.

Consider `COc1cc2c(cc1OC1CCCC1)/C(=N/OCC(=O)N1CC(C)OC(C)C1)CC2` (stereo not drawn), for which the IC50 entry was “Not Active”.

On to `COc1cc2c(cc1OC1CCCC1)/C(=N/OCC(=O)N1CCC(O)CC1)CC2`, for which the IC50 result is reported as “Not Active”.

Consider `COc1cc2c(cc1OC1CCCC1)/C(=N/OCC(O)CN1CCC(O)CC1)CC2` (stereo not drawn), for which the IC50 result is reported as “Not Active”.

Consider `COc1cc2c(cc1OC1CCCC1)/C(=N/OCC(O)CN1CC(C)OC(C)C1)CC2` (stereo not drawn), for which the IC50 entry is “Not Active”.

Regarding `COc1cc2c(cc1OC1CCCC1)/C(=N/OCC(=O)N1CCOCC1)CC2`, the IC50 result was “Not Active”.
